Screening results: PubChem BioAssay, several laboratories
A selection: hits, their analogues and other compounds. The true share with any hit is near 4.1%.
KCNQ1 pot = potentiators or activators of human KCNQ1 potassium channel; P51787; CHO-K1 KCNQ1, thallium flux FluxOR fluorescence; stronger effect = higher value; B-score at 10 µM; hit rate 0.35% among 310,000; AID 2648;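 active = fluorescence ratio B-score, a plate-corrected score, at least three library SD, with initial intensity B-score within 5 SD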
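Doses: Single concentration per compound, DMSO matched to controls | Test system: KCNQ1-transfected CHO-K1 cells | Timing: 90 min dye loading and 20 min compound exposure, both at room temperature | Measured by: Kinetic FluxOR thallium fluorescence, 10-s 1-Hz baseline, 110-s post-stimulus read | Medium: Assay buffer with matched DMSO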
KCNQ1 block = inhibitors of human KCNQ1 potassium channel. hit rate 1.3% among 310,000. CHO-K1 KCNQ1, FluxOR thallium flux fluorescence; stronger effect = higher value. B-score at 10 µM. P51787;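 active = compounds whose thallium flux B-score, printed positive for inhibition, exceeds three library SD while starting fluorescence stays within three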;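 note: channel opened by potassium depolarization with thallium stimulus after 20 min compound exposure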
KCNK9 block = blocks the human KCNK9 two-pore domain potassium channel; Q9NPC2; HEK293 KCNK9, FluxOR thallium flux fluorescence; stronger effect = lower value; B-score at 10 µM; hit rate 1.2% among 310,000; AID 488922;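 active = ratio B-score over 3 SD below the library mean, with starting fluorescence within 5 SD of its mean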;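 note: negative B-score means less thallium flux so channel inhibition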
Target sequence (Q9NPC2 whole entry, looked up, the tested form may be a part): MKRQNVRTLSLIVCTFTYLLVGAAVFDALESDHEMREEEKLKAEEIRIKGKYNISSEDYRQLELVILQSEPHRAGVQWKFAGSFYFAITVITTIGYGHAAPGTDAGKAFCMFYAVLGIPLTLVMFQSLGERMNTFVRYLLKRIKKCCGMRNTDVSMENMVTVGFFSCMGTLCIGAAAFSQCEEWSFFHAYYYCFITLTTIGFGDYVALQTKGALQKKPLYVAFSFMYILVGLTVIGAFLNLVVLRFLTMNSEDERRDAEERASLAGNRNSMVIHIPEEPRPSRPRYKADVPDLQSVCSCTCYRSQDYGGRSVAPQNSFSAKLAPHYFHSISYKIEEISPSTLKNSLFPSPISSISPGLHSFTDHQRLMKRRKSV
hERG protect = shields human hERG channel from block by proarrhythmic agents; CHO-hERG, FluxOR thallium flux, dofetilide IC70 present; activation (rescue from dofetilide block), less the hit threshold, % at 10 µM; hit rate 0.51% among 310,000; AID 1511;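 active = activation above the mean of controls blocked by dofetilide plus 5 SD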;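 note: thallium influx through hERG after potassium depolarization seen as dye fluorescence rise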
KCNK3 block = human KCNK3 channel inhibition, primary screen; O14649; CHO-KCNK3 thallium flux, FluxOR fluorescence; stronger effect = lower value; B-score at 10 µM; hit rate 0.84% among 340,000; AID 602410;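 active = B-score under library mean minus 4 SD, starting fluorescence ratio at most library mean plus 5 SD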;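 note: more negative B-score means stronger inhibition of thallium flux through KCNK3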
Cl transport mod = KCC2 (human) Cl- transport modulation; Q9H2X9; KCC2 cells, thallium flux FluoZin-2 fluorescence; B-score of Tl+ flux slope (higher = more flux/activation; lower = inhibition) at 10 µM; hit rate 2.2% among 190,000;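 active = thallium flux slope and its plate-corrected score both differing from the plate sample mean at a set confidence after two filtering rounds, in either direction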;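 note: slope of fluorescence scaled to starting intensity during 10 to 20 s after thallium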
Starred values were filed as active, the others as inactive; i = inactive; / = no result given.

SMILES	KCNQ1 pot	KCNQ1 block	KCNK9 block	hERG protect	KCNK3 block	Cl transport mod
COC(=O)c1sc(NC(=S)NC(=O)c2ccccc2)nc1C	i	i	i	-6	i	35*
COc1cc(OC)cc(C(=O)NNC(=O)C(=O)Nc2cc(OC)c(Cl)cc2OC)c1	32*	i	i	51*	i	/
CCN1CC=C2C(C#N)=C(N)C(C#N)(C#N)C(c3cc(Cl)ccc3Cl)C2C1 (stereo not given)	i	12*	i	-12	-10*	-0.72
CCc1ccccc1NC(=O)c1cc(S(=O)(=O)N(C)C)ccc1N1CCCC1	i	i	i	-12	i	/
COc1cc(C(=O)NC(C)CCc2ccccc2)cc(OC)c1OC (stereo not given)	i	i	i	-8	i	/
Cc1nn(CC(=O)NCCCN2CC(C)CC(C)C2)c(=O)c2cccn12 (stereo not given)	i	i	i	-5	i	/
Cc1cn(CC(=O)NCc2ccc(N(C)C)cc2)c(=O)[nH]c1=O	/	/	/	/	i	/
COc1ccccc1NC(=O)C(C)OC(=O)CCC1CCCCC1 (stereo not given)	i	i	i	-16	-8.9*	/
Cc1noc(C)c1C(=O)OCC(=O)NC1CC1	i	i	i	-6	i	0.13
COC(=O)c1ccc(C2C(C#N)=C(N)Oc3cc(O)ccc32)cc1 (stereo not given)	i	i	i	61*	i	/
CCOc1ccc(N=Nc2ccc(O)c3ncccc23)cc1	i	i	i	11*	i	/
CC1CCN(CCCn2c(=S)[nH]c3ccccc3c2=O)CC1	i	i	i	-6	i	0.59
CCOC(=O)C1(CCCc2ccccc2)CCN(C(=O)C2=C(C)OCCO2)CC1	i	i	i	-16	i	-4.5
c1ccc(OCCCCn2cnc3ccccc32)cc1	i	i	i	-9	i	-0.6
O=[n+]1c2c(n([O-])c3cc(F)c(N4CCCC4)cc31)CCCC2	i	9*	i	-16	i	/
Cc1ccc(CNC(=O)c2ccc3c(=O)[nH]c4c(C(=O)NCC5CCCO5)sc(=S)n4c3c2)cc1 (stereo not given)	i	10*	i	-9	i	-2
O=c1cc(SCc2ccc(Cl)cc2Cl)nc[nH]1	/	/	/	/	i	/
CCc1ccc(NC(=O)C(=O)NNC(=O)COc2cccc(OC)c2)cc1	28*	i	i	7.2*	i	18*
Cc1nc2ccccc2c(C)c1CC(=O)OC(C)C(=O)NC1(C#N)CCCCC1 (stereo not given)	i	i	i	-16	i	/
COc1ccc(C)cc1NC(=O)CN1CCCC1c1ccc2c(c1)OCCCO2 (stereo not given)	/	/	/	/	i	/
CN(c1ccccc1)S(=O)(=O)c1cccc(C(=O)OCC(=O)NCc2ccco2)c1	i	i	i	11*	i	-1.3
O=C(N/N=C/C=C/c1ccccc1)c1ccc(Br)cc1	i	i	i	1	i	0.24
COc1ccc(-c2csc(N(CCCN(C)C)C(=O)c3ccccc3Cl)n2)cc1	11*	i	i	-4	i	/
COc1ccc(C(=O)NC2CCCc3c2cnn3-c2cccc(C)c2C)o1 (stereo not given)	i	i	i	-19	i	/
COc1ccc(-c2noc(CCCCC(=O)N3CCN(c4cc(C)ccc4C)CC3)n2)cc1	/	/	/	/	-11*	/
O=C(NCC(c1ccco1)N1CCc2ccccc21)C(=O)Nc1ccccc1F (stereo not given)	i	i	i	-8	i	/
Cc1sc2ncnc(SCC(=O)NCC(C)C)c2c1C	i	i	i	0	i	1.9
Cc1ccc(SCC(=O)c2cc(C)c(O)c(C)c2)cc1	i	i	i	-6	i	/
O=C(NC(=S)Nc1ccc(N2CCCCC2)cc1)c1cccs1	9*	i	i	-4	i	/
Fc1ccccc1/C=N/NC(=S)Nc1ccc(Cl)cc1Cl	i	i	i	-5	i	15*
